Test results reported in ChEMBL document CHEMBL2429849, “Substrate-based fragment identification for the development of selective, nonpeptidic inhibitors of striatal-enriched protein tyrosine phosphatase” (J Med Chem, 2013).
Calls of active or inactive are those of the source. The rule behind the calls is not given here.

Key:
[1] = biological target: T1, Tyrosine-protein phosphatase non-receptor type 2 (Homo sapiens, UniProt P17706); experiment: Inhibition of human TC-PTP using pNPP as substrate after 5 mins by spectrophotometric plate reader analysis
T1 sequence (P17706 whole entry): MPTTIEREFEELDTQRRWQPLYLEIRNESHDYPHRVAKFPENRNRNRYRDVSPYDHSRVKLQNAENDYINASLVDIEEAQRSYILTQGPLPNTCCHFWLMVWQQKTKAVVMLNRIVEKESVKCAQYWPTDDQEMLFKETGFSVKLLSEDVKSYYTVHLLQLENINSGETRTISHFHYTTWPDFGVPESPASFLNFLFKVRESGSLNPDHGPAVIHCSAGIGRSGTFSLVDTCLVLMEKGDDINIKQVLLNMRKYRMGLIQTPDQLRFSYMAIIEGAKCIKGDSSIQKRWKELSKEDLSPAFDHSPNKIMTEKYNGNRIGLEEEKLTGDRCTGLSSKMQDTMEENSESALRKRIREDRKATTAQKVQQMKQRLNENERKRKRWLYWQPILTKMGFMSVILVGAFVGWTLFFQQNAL
In short: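 Selectivity assay using the STEP Ki protocol. Enzyme was preincubated 5 min at 27 °C with two- or three-fold inhibitor serial dilutions in DMSO, in imidazole/NaCl buffer at pH 7.0 with 0.01% Triton X-100 and 5 mM DTT. Reaction started with pNPP (500 μM in assay), read continuously at 405 nm for 20 min. Ki came from nonlinear regression of substrate-velocity curves, using this enzyme's pNPP KM; at least duplicate.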

[2] = biological target: T2, Tyrosine-protein phosphatase non-receptor type 5 (Homo sapiens, UniProt P54829); experiment: Inhibition of human STEP using pNPP as substrate after 5 mins by spectrophotometric plate reader analysis
T2 sequence (P54829 whole entry): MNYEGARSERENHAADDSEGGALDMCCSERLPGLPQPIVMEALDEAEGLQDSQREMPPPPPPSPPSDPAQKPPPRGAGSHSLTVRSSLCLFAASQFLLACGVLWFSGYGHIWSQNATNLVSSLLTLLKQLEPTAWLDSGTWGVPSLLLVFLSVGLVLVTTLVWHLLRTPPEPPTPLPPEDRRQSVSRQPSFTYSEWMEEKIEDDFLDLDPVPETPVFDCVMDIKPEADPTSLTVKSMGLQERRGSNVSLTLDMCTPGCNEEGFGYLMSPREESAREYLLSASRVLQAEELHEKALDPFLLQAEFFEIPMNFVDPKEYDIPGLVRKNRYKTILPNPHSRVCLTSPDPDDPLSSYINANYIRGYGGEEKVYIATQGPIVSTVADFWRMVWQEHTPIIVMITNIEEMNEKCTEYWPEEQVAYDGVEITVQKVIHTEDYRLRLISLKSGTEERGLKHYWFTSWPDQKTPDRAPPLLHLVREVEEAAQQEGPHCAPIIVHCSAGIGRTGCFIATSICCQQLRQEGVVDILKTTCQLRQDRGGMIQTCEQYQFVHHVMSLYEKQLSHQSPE

[3] = biological target: T3, Dual specificity protein phosphatase 10 (Homo sapiens, UniProt Q9Y6W6); experiment: Inhibition of human MKP5 using DiFMUP as substrate after 5 mins by spectrophotometric plate reader analysis
T3 sequence (Q9Y6W6 whole entry): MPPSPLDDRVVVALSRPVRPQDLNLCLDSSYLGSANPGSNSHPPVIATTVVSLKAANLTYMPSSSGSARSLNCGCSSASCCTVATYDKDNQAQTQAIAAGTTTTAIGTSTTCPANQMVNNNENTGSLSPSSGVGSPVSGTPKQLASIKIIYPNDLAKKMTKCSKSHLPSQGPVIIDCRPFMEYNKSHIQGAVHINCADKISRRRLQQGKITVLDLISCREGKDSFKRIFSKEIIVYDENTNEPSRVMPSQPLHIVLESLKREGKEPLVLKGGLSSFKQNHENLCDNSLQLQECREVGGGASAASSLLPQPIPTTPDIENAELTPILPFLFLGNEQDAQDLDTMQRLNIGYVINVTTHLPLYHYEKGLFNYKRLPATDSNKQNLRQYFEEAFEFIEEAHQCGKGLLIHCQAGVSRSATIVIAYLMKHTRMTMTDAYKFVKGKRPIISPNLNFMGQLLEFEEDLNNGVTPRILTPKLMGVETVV
In short: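 The […] substrate was DiFMUP. Buffer was Tris-HCl pH 8.0 with Triton X-100 and 5 mM DTT. Inhibitor was preincubated with enzyme for 5 min at 27 °C before adding substrate. Ki from nonlinear regression of initial-rate substrate–velocity data at several inhibitor concentrations; at least duplicate.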

Homo sapiens [4] = species on record: Homo sapiens; experiment: Selectivity ratio of Ki for human TC-PTP to Ki for human STEP
In short: (§1)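 STEP, CD45, LAR and TC-PTP used pNPP (500 μM) in imidazole/NaCl pH 7.0 with Triton X-100, read at 405 nm for 20 min. MKP5 used DiFMUP in Tris-HCl pH 8.0. The enzyme's own pNPP KM was used in analysis; ratio of the Ki values.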

Homo sapiens [5] = species on record: Homo sapiens; experiment: Selectivity ratio of Ki for human CD45 to Ki for human STEP; in short: as §1
Homo sapiens [6] = species on record: Homo sapiens; experiment: Selectivity ratio of Ki for human LAR to Ki for human STEP; in short: as §1
[7] = biological target: T4, Tyrosine-protein phosphatase non-receptor type 5 (Rattus norvegicus) (UniProt P35234); experiment: Inhibition of STEP in Sprague-Dawley rat embryo primary cortical neurons assessed as phosphorylation of Pyk2 at 0.1 to 10 uM after 1 hr by Western blot analysis; conditions: Cerebral cortex neuron
T4 sequence (whole entry): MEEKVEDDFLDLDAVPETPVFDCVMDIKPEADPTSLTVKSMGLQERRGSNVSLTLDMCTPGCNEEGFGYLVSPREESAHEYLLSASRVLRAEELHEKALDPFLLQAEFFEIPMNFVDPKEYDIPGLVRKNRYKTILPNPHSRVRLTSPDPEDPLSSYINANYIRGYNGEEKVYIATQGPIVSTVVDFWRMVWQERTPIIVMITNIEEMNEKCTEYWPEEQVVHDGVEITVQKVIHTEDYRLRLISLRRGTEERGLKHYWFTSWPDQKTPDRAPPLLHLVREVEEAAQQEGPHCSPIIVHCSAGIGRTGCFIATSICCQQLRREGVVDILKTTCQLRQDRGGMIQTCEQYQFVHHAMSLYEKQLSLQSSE
In short: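 E18 rat cortical neurons were trypsin-dissociated and plated on poly-D-lysine in Neurobasal with 2% B27, then grown 18–21 days at 37 °C. Compound was added at final 0, 0.1, 1 or 10 μM (0.1% DMSO) for 1 h at 37 °C. Cells were lysed in RIPA with protease/phosphatase inhibitors and protein measured by BCA. Phospho and total proteins were blotted by SDS-PAGE, with antibodies overnight at 4 °C and chemiluminescent detection.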

Row | SMILES | Ki [1] [µM] | Ki [2] [µM] | Ki [3] [µM] | Ratio Ki (Homo sapiens [4]) | Ratio Ki (Homo sapiens [5]) | Ratio Ki (Homo sapiens [6]) | inhibition [7]
1 | O=P(O)(O)[C@H](O)c1ccc(-c2cccc([C@H](O)c3ccc(Cl)c(Cl)c3)c2)cc1 | 170 | 7.8 | > 500 | 22 | 35 | 50 | Active
2 | O=P(O)(O)[C@H](O)c1ccc(-c2cccc([C@@H](O)c3ccc(Cl)c(Cl)c3)c2)cc1 | 164 | 8.9 | 340 | 18 | 38 | 40 | Active
